This passage reports outcome and AC50 results from PubChem BioAssay AID624033 (Broad Institute, 2012).

The source made the active and inactive calls.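 How the source made its calls: active means raises 665 nm absorbance to half the iron-handling mutant's effect in both replicates, half-effect dose under 50 µM; inactive means the rest.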

System in one assay: not listed separately
Briefly: reduction of P. aeruginosa pyoverdine production, dose response, orthogonal assay for PvdQ inhibitor project, Chrome Azurol S readout, dry powder samples (AID 624033). The settings on record: P. aeruginosa pyoverdine, CAS absorbance 665 nm, 6 h. The method in brief:
(§1)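 Buffer or medium: CAA medium | Signal: CAS dye absorbance, 665 nm | Benchmarks: PvdQ mutant culture as 100% reference | Schedule: 6 h compound culture, 30 °C, then 30 min CAS dye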
Consider `CN(C)CCCC(C#N)c1ccc(F)cc1` (stereo unspecified), for which the outcome was inactive.
The same measure, in the same setting: as for `COCCOCCC(C#N)c1ccc(F)cc1` (stereo unspecified), the entry is “inactive”; as for `COCCC(C#N)c1ccc(F)cc1` (stereo unspecified), “inactive”.

The next assay has as its system P. aeruginosa pyoverdine, CAS absorbance 665 nm, 6 h. Described as above.
Conditions: not given
In a few lines:
as §1
Take `N#CC(c1ccc(Cl)cc1)c1ccc(Cl)cn1` (stereo unspecified): the AC50 – broadly, the concentration giving half of the maximal activity seen – is 17.7 µM.
In the case of `N#CC(c1cccc(Cl)n1)c1ccc(Cl)cc1F` (stereo unspecified), the AC50 was 30.7 µM.
Still for that read-out and setting: as for `CCCCC(C#N)c1ccc(F)cc1` (stereo unspecified), the figure is 27.7 µM.
On the same count and under the same terms, the value for `N#CC(c1ccc(Cl)cc1)c1ncccc1Cl` (stereo unspecified) was 48.3 µM.
Still for that read-out and setting: the value for `N#CC(c1ccc(Cl)cc1)c1cccc(C(F)(F)F)n1` (stereo unspecified) was 22.9 µM; that for `N#CC(c1cccc(C(F)(F)F)n1)c1ccc(Cl)cc1F` (stereo unspecified) was 14.6 µM.
`N#CC(c1ccc(Cl)cc1)c1cccc(Cl)n1` (stereo unspecified): the AC50 is 46.4 µM.
As to `N#CC(c1ccc(F)cc1)c1cccc(C(F)(F)F)n1` (stereo unspecified), the AC50 is 6.21 µM.
